From ChEMBL document CHEMBL4680177, “Novel distamycin analogues that block the cell cycle of African trypanosomes with high selectivity and potency” (Eur J Med Chem, 2020) come the findings set out here.

Active and inactive are the calls of the source. The rule behind the calls is not given here.

The test system of series [1] is Trypanosoma brucei brucei. Briefly: Induction of cell cycle arrest in bloodstream form Trypanosoma brucei brucei 427 assessed as accumulation at single kinetoplast and septum like or partitioned nucleus cells at 7 nM after 24 hrs by DAPI. staining based epifluorescence microscopic analysis relative to control. Format: functional. The method in brief:
(§1)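 Parasites at 5×10^5/mL treated 24 h with DMSO 1%, DAC 41 nM, or compound at 12 or 7 nM. Cells fixed in 4% paraformaldehyde for 18 min at room temperature and smeared on slides. Mounted in DAPI medium and scored by epifluorescence microscopy (60X/100X) for kinetoplast/nucleus configuration. At least 50 cells per sample.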

Series [2] relates to Trypanosoma brucei brucei. Briefly: Antitrypanosomal activity against bloodstream form Trypanosoma brucei brucei 427 assessed as cell viability at 1000 nM after 24 hrs by propidium iodide staining based flow cytometric analysis (reference value: 100 +/- 10%). Type of series: functional.
Series [3] concerns DNA. Briefly: Competitive binding affinity to Escherichia coli XL-1 pUC18 K-DNA at 20 uM after 120 mins by DAPI staining based spectrofluorimetric method relative to control. Format: nucleic-acid assay. The method in brief: (§2)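 pUC18 or pUC18 carrying a T. brucei minicircle, 5 nM in PBS pH 7.4, incubated 30 or 120 min with 20 µM compound or DMSO 1% v/v. DAPI then added to 500 nM final and emission recorded by spectrofluorimetry (ex 358 nm, em 368–600 nm). Fluorescence normalized to the DNA+DMSO+DAPI control set at 100%. Mean ± S.D., n=3.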

In series [4] the test system is Trypanosoma brucei brucei. The series is described as follows: Induction of cell cycle arrest in bloodstream form Trypanosoma brucei brucei 427 assessed as accumulation at S phase at 7 nM after 24 hrs by propidium iodide staining based flow cytometric analysis (reference value: 31%). Format: functional. On the technique in general: In flow cytometry, cells or beads pass a laser one at a time.

Series [5] relates to Trypanosoma brucei brucei. The series is described as follows: Antitrypanosomal activity against bloodstream form Trypanosoma brucei brucei 427 […] assessed as cell viability at 1000 nM preincubated in heat-inactivated serum for 45 mins followed by culture addition and measured after 24 hrs by propidium iodide staining based flow cytometric analysis (reference value: 98.5 +/- 1.4%). As to conditions: time 48.0 hrs, in the assay text read “for 24 hrs” for “for 45 mins”. Type of series: functional. The method in brief: (§3)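 Compound at 100 µM, with ≤1% v/v DMSO, held 24 h at 37 °C in fresh serum or in serum heat-inactivated at 54 °C for 45 min. It was then added to 449-hGrx-roGFP2 T. brucei cultures at 10 or 1000 nM final. Viability after 24 h was read by PI flow cytometry as in the standard assay. Untreated serum-exposed controls were included; mean ± SD.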

In another series the test system is J774. Briefly: Cytotoxicity against mouse J774 cells assessed as reduction in cell viability after 24 hrs by WST-1 assay. As to conditions: J774, 24 h. Type of series: cell-based. Summed up: (§4)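 J774 murine macrophages in DMEM with 10% FBS, 37 °C, 5% CO2. Exposed 24 h to a 6-point compound series, in triplicate, up to 120 µM with DMSO 1% v/v. Viability read with WST-1 reagent relative to DMSO control and EC50 taken from nonlinear fit. The selectivity index is the macrophage EC50 divided by the trypanosome EC50.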

Series [6] is described as follows: Selectivity index, ratio of EC50 for cytotoxicity against mouse J774 cells to EC50 for antitrypanosomal activity against bloodstream form Trypanosoma brucei brucei 427. The note with it: read-out: Ratio EC50. Format: toxicity, cell-based. The method in brief:
as §4

For series [7], the system named is Trypanosoma brucei brucei. Briefly: Antitrypanosomal activity against bloodstream form Trypanosoma brucei brucei 427 […] assessed as cell viability at 10 nM preincubated in heat-inactivated serum for 45 mins followed by culture addition and measured after 24 hrs by propidium iodide staining based flow cytometric analysis (reference value: 98.5 +/- 1.4%). As to conditions: time 48.0 hrs, in the assay text read “for 24 hrs” for “for 45 mins”. Format: functional. The method in brief:
as §3

For series [8], the system named is Trypanosoma brucei brucei. The series is described as follows: Induction of cell cycle arrest in bloodstream form Trypanosoma brucei brucei 427 assessed as accumulation at 1K+1N cells at 7 nM after 24 hrs by DAPI. staining based epifluorescence microscopic analysis (reference value: 80%). Format: functional. Summed up:
as §1

The test system of series [9] is Trypanosoma brucei brucei. The series is described as follows: Antitrypanosomal activity against bloodstream form Trypanosoma brucei brucei 427 […] assessed as cell viability at 10 nM preincubated in fresh serum for 45 mins followed by culture addition and measured after 24 hrs by propidium iodide staining based flow cytometric analysis (reference value: 100 +/- 3.5%). Format: functional. The note with it: time 48.0 hrs, in the assay text read “for 24 hrs” for “for 45 mins”. Summed up: as §3

Series [10] concerns Trypanosoma brucei brucei. Briefly: Antitrypanosomal activity against Trypanosoma brucei brucei AnTaT 1.1 infected in Balb/cJ mouse assessed as reduction in parasitemia at 2.09 to 8.36 mg/kg, ip administered for 7 days and measured up to 17 days. Format: functional, organism-based. As to conditions: dose 2.09-8.36 mg/kg, time 7.0 day. The method in brief:
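Female BalB/cJ mice, 6-8 weeks, ~20 g, infected ip with 10^4 bloodstream T. b. brucei AnTaT 1.1. From day 4 post-infection, groups of 6 dosed ip in 300 µL PBS: daily for 7 days at 2.09 or 8.36 mg/Kg, or one 40 mg/Kg dose; vehicle DMSO 3.3 mg/Kg/day for 7 days. Parasitemia from submandibular blood counted by light microscopy in a Neubauer chamber. Detection limit ≥2.5×10^4 parasites/mL. Kruskal-Wallis test versus vehicle.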

Series [11] has as its system Trypanosoma brucei brucei. The series is described as follows: Antitrypanosomal activity against bloodstream form Trypanosoma brucei brucei 427 […] assessed as cell viability after 24 hrs by propidium iodide staining based flow cytometric analysis. Type of series: functional, organism-based. The note with it: Trypanosoma brucei, 427, 24 h. Summed up:
(§5)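 Bloodstream T. b. brucei 427 expressing hGrx1-roGFP2 (line 449_Grx-roGFP2), grown in HMI-9 with 10% FBS, 37 °C, 5% CO2. Biosensor induced with oxytetracycline (1 µg/mL final). Exponential-phase cells seeded at 5×10^5/mL and exposed 24 h to a single 5 µM screen, or to 0.0001–120 µM for EC50. DMSO ≤1% v/v. Viability read by PI exclusion on flow cytometry, expressed relative to DMSO control. EC50 from nonlinear fit; ≥3 replicates, S.D.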

Series [12] has as its system Trypanosoma brucei brucei. The series is described as follows: Antitrypanosomal activity against bloodstream form Trypanosoma brucei brucei 427 […] assessed as cell viability at 5 uM after 24 hrs by propidium iodide staining based flow cytometric analysis relative to control. Format: functional. Summed up:
as §5

Series [13] has as its system Trypanosoma brucei brucei. Briefly: Induction of cell cycle arrest in bloodstream form Trypanosoma brucei brucei 427 assessed as accumulation at G2/M phase at 14 nM after 24 hrs by propidium iodide staining based flow cytometric analysis (reference value: 20%). Format: functional.
Series [14] has as its system Trypanosoma brucei brucei. The series is described as follows: Induction of cell cycle arrest in bloodstream form Trypanosoma brucei brucei 427 assessed as accumulation at G2/M phase at 7 nM after 24 hrs by propidium iodide staining based flow cytometric analysis (reference value: 20%). Format: functional.
Series [15] deals with Trypanosoma brucei brucei. Briefly: Induction of cell cycle arrest in bloodstream form Trypanosoma brucei brucei 427 assessed as accumulation at G0/G1 phase at 14 nM after 24 hrs by propidium iodide staining based flow cytometric analysis (reference value: 49%). Type of series: functional.
Series [16] relates to Trypanosoma brucei brucei. Briefly: Antitrypanosomal activity against bloodstream form Trypanosoma brucei brucei 427 […] assessed as cell viability at 1000 nM preincubated in fresh serum for 45 mins followed by culture addition and measured after 24 hrs by propidium iodide staining based flow cytometric analysis (reference value: 100 +/- 3.5%). Format: functional. The note with it: time 48.0 hrs, in the assay text read “for 24 hrs” for “for 45 mins”. Summed up:
as §3

Series [17] deals with Trypanosoma brucei brucei. Briefly: Antitrypanosomal activity against bloodstream form Trypanosoma brucei brucei 427 assessed as cell viability at 10 nM after 24 hrs by propidium iodide staining based flow cytometric analysis (reference value: 100 +/- 10%). Format: functional.
In series [18] the test system is Trypanosoma brucei brucei. Briefly: Induction of oxidative stress in bloodstream form Trypanosoma brucei brucei 427 up to 5 times EC50 concentration after 4 hrs by propidium iodide staining based flow cytometric analysis. Format: functional.
Series [19] deals with DNA. Briefly: Competitive binding affinity to Escherichia coli XL-1 pUC18 plasmid DNA at 20 uM after 120 mins by DAPI staining based spectrofluorimetric method relative to control. Type of series: nucleic-acid assay. Summed up:
as §2

Series [20] deals with Trypanosoma brucei brucei. Briefly: Induction of membrane permeability in bloodstream form Trypanosoma brucei brucei 427 assessed as change in integrity at EC50 concentration after 4 hrs by propidium iodide staining based flow cytometric analysis.
Series [21] concerns Trypanosoma brucei brucei. The series is described as follows: Induction of cell cycle arrest in bloodstream form Trypanosoma brucei brucei 427 assessed as accumulation at G0/G1 phase at 7 nM after 24 hrs by propidium iodide staining based flow cytometric analysis (reference value: 49%). Type of series: functional.

By EC50 is commonly meant the concentration needed to bring the measured effect to its halfway point. With `CCOC(=O)c1csc(NC(=O)c2cc(NC(=O)c3csc(NC(=O)OC(C)(C)C)n3)cn2C)n1`, the Activity came out at 26% in series [1]; 10.7% in series [2]; 48% with DNA [3]; 34% in series [4]; 17.5% in [5]; 104.6% in series [7]. Besides, the Activity in series [8] is 46%; in [9], 84.2%; in series [12], 0.06%; in series [13], 94%; in [14], 22%; in [15] it was 6%. Moreover, the values for the Activity in series [16], in series [17] and in [21] were 17.2%, 54.1% and 44%, respectively. For the same molecule, the values for the EC50 (in the series on J774; in series [11]) were not below 40000 nM and 7.1 nM, respectively. For the same molecule, the selectivity ratio in series [6] was 5560. In addition, the result (in [10]; in [18]; in the series with DNA [19]; in series [20]) was inactive.
